For experiment [1], the target named is Serine/threonine-protein kinase B-raf (Homo sapiens, UniProt P15056, V600E). Nature of the experiment: Inhibition of N-terminal 6x-His-tagged BRAF V600E mutant (unknown origin) expressed in baculovirus infected Sf9 insect cells co-expressing mouse p50cdc37 using C-terminal His-tagged/N-terminal GST-tagged full length human MEK1 as substrate after 1 hr by ELISA. The method in brief: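 ELISA: GST-MEK1 bound to glutathione-coated plate 1 h, room temperature. Insect-cell His-BRAF V600E (1:1000 dilution) preincubated with inhibitor 1 h, room temperature, then reacted with 100 μM ATP in 50 mM HEPES pH 7.0, 200 mM NaCl, 20 mM MgCl2, 30 min, 37 °C. Anti-pMEK S217/S221, HRP secondary, chemiluminescence. Duplicate or triplicate, min–max normalized, log(inhibitor)-response IC50.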
Sequence of Serine/threonine-protein kinase B-raf (Homo sapiens, UniProt P15056, V600E) (P15056 2-766 V600E limits assumed): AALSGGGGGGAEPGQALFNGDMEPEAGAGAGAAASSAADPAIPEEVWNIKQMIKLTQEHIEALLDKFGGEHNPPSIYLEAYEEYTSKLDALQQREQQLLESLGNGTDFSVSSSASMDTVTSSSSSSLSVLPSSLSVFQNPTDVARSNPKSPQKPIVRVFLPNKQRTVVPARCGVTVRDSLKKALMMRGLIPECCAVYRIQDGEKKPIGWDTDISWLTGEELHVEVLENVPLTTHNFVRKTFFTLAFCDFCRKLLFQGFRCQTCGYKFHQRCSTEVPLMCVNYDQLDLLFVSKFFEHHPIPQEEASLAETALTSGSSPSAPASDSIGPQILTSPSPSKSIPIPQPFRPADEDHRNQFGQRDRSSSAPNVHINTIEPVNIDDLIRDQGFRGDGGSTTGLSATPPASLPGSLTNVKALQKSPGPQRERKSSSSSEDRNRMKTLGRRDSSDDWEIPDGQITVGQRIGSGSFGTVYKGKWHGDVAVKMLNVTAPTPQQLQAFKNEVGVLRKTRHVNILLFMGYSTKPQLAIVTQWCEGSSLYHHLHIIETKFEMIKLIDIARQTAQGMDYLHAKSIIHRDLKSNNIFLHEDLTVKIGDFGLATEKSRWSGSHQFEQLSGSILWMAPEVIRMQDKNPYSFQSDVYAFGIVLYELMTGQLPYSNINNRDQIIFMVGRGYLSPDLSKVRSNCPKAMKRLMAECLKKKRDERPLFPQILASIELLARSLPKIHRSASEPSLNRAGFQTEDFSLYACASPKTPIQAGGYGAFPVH
Background: In an ELISA, binding on a coated surface is turned into a signal by an enzyme label.

Experiment [2] has as its target T1, Serine/threonine-protein kinase B-raf (Homo sapiens, UniProt P15056). Nature of the experiment: Inhibition of N-terminal 6x-His-tagged BRAF kinase domain (unknown origin) expressed in baculovirus infected Sf9 insect cells co-expressing mouse p50cdc37 using C-terminal His-tagged/N-terminal GST-tagged full length human MEK1 as substrate after 1 hr by ELISA. In a few lines: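 His-tagged BRAF kinase domain (residues 442–724, WT or V600E) was preincubated with inhibitor 1 h at room temperature in 50 mM HEPES pH 7.0, 50 mM NaCl. It was then added to GST-MEK1 bound on glutathione plates, with 100 μM ATP final in 50 mM HEPES pH 7.0, 200 mM NaCl, 20 mM MgCl2, for 30 min at 37 °C. Phospho-MEK (S217/S221) was read by chemiluminescent ELISA. Curves run in duplicate/triplicate, min–max normalized, IC50 from log(inhibitor)–response fit.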

Experiment [3] concerns Serine/threonine-protein kinase B-raf (Homo sapiens), P15056 [V600E]. Nature of the experiment: Induction of N-terminal 6x-His-tagged BRAF V600E mutant (unknown origin) dimer formation expressed in baculovirus infected Sf9 insect cells co-expressing mouse p50cdc37 at 20 uM by sedimentation velocity method.
Sequence of Serine/threonine-protein kinase B-raf (Homo sapiens), P15056 [V600E] (P15056 whole entry V600E): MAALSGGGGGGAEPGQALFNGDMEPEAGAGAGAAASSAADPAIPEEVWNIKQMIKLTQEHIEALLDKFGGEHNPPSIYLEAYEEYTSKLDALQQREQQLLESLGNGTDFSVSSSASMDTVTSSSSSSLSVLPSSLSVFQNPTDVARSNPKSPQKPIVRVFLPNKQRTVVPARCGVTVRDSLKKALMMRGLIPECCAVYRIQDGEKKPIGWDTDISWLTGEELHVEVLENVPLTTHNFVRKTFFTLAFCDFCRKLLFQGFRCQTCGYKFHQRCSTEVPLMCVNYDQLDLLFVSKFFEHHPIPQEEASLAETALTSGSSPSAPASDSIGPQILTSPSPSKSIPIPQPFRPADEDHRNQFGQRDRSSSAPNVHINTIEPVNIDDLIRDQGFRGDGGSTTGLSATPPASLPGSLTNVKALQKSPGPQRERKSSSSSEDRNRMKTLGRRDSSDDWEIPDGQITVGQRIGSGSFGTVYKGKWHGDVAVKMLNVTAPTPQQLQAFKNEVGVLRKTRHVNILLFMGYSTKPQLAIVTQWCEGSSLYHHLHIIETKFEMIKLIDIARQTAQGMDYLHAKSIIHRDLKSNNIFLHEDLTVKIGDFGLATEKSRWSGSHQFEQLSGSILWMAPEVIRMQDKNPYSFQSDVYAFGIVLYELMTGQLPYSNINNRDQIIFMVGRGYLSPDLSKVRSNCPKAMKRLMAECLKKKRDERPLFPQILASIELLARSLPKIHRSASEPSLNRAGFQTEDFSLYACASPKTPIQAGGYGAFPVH
Experiment [4] deals with T1, Serine/threonine-protein kinase B-raf. Description: Induction of N-terminal 6x-His-tagged BRAF (unknown origin) dimer formation expressed in baculovirus infected Sf9 insect cells co-expressing mouse p50cdc37 at 200 uM measured after trypsin digestion for 30 mins by coomassie blue staining-based SDS-PAGE method.
Experiment [5] has the same target. Description: Induction of N-terminal 6x-His-tagged BRAF (unknown origin) dimer formation expressed in baculovirus infected Sf9 insect cells co-expressing mouse p50cdc37 assessed as melting temperature at 125 uM by differential scanning calorimetric method. (DSC measures the heat that a sample takes up or gives off during a temperature scan.)
Experiment [6] shares this target. Nature of the experiment: Induction of N-terminal 6x-His-tagged BRAF (unknown origin) dimer formation expressed in baculovirus infected Sf9 insect cells co-expressing mouse p50cdc37 at 15 uM by sedimentation velocity method.
Experiment [7] concerns Serine/threonine-protein kinase B-raf (Homo sapiens), P15056 [V600E]. Description: Induction of N-terminal 6x-His-tagged BRAF V600E mutant (unknown origin) dimer formation expressed in baculovirus infected Sf9 insect cells co-expressing mouse p50cdc37 at 10 uM by sedimentation velocity method.
In experiment [8] the target is T1, Serine/threonine-protein kinase B-raf. Nature of the experiment: Induction of N-terminal 6x-His-tagged BRAF (unknown origin) dimer formation expressed in baculovirus infected Sf9 insect cells co-expressing mouse p50cdc37 assessed as melting temperature at 75 uM by differential scanning calorimetric method (reference value: 37.84 degC).
Experiment [9] shares this target. Nature of the experiment: Induction of N-terminal 6x-His-tagged BRAF (unknown origin) dimer formation expressed in baculovirus infected Sf9 insect cells co-expressing mouse p50cdc37 assessed as melting temperature at 250 uM by differential scanning calorimetric method (reference value: 37.84 degC).

Active and inactive are the calls of the source. No cut-off for these calls is given here.

T1 sequence (P15056 whole entry, the tested form may be a part): as the sequence (P15056 whole entry V600E) above, with E600V counted along it

Usually IC50 stands for the concentration at which inhibition is half-maximal. Lower therefore signals greater potency in that assay. On to `N#Cc1c(Oc2ccc(F)c(NC(=O)Cc3cccc(C(F)(F)F)c3)c2)ccc2nc(NC(=O)COCCOCCOCCOCC(=O)Nc3nc4ccc(Oc5ccc(F)c(NC(=O)Cc6cccc(C(F)(F)F)c6)c5)c(C#N)c4s3)sc12`, for which the IC50 in experiment [1] came out at 168 nM; in experiment [2] it was 616 nM.

As for `N#Cc1c(Oc2ccc(F)c(NC(=O)Cc3cccc(C(F)(F)F)c3)c2)ccc2nc(NC(=O)COCC(=O)Nc3nc4ccc(Oc5ccc(F)c(NC(=O)Cc6cccc(C(F)(F)F)c6)c5)c(C#N)c4s3)sc12`, the IC50 amounted to 421 nM in [1] and 537 nM in [2].

For the compound `N#Cc1c(Oc2ccc(F)c(NC(=O)Cc3cccc(C(F)(F)F)c3)c2)ccc2nc(NC(=O)COCCOCCOCCOCCOCC(=O)Nc3nc4ccc(Oc5ccc(F)c(NC(=O)Cc6cccc(C(F)(F)F)c6)c5)c(C#N)c4s3)sc12`, the concentration for half-maximal inhibition (IC50) in experiment [1] is 73.8 nM; in [2], 85.5 to 90.2 nM. The result in [3] was inactive.

With `N#Cc1c(Oc2ccc(F)c(NC(=O)Cc3cccc(C(F)(F)F)c3)c2)ccc2nc(NC(=O)COCCOCCOCC(=O)Nc3nccs3)sc12`, in experiment [2], the concentration for half-maximal inhibition (IC50) was 20.3 nM. The result in [4] was Active. For the same compound, the Tm in experiment [5] stood at 63.3 °C.

Consider `N#Cc1c(Oc2ccc(F)c(NC(=O)Cc3cccc(C(F)(F)F)c3)c2)ccc2nc(NC(=O)COCCOCCOCCOCCOCCOCCOCC(=O)Nc3nc4ccc(Oc5ccc(F)c(NC(=O)Cc6cccc(C(F)(F)F)c6)c5)c(C#N)c4s3)sc12`, for which the figures for the half-maximal inhibitory concentration (IC50) in experiment [1] and in [2] were 352 nM and 732 nM, respectively.

Turning to `COCCOCC(=O)Nc1nc2ccc(Oc3ccc(F)c(NC(=O)Cc4cccc(C(F)(F)F)c4)c3)c(C#N)c2s1`, inhibition in experiment [2] was half-maximal at 5.75 nM (IC50).

With `CCCS(=O)(=O)Nc1ccc(F)c(C(=O)c2c[nH]c3ncc(-c4ccc(Cl)cc4)cc23)c1F`, the outcome in [6] and in experiment [4] was inactive.

For `N#Cc1c(Oc2ccc(F)c(NC(=O)Cc3cccc(C(F)(F)F)c3)c2)ccc2nc(NC(=O)C3CC3)sc12`, the IC50 is 4.46 nM in experiment [1] and 3.23 to 7.11 nM in experiment [2]. The result in [6], in experiment [7] and in experiment [4] was Active. Besides, the Tm in experiment [5] was 68.7 °C.

In the case of `N#Cc1c(Oc2ccc(F)c(NC(=O)Cc3cccc(C(F)(F)F)c3)c2)ccc2nc(NC(=O)COCCOCCOCC(=O)Nc3nc4ccc(Oc5ccc(F)c(NC(=O)Cc6cccc(C(F)(F)F)c6)c5)c(C#N)c4s3)sc12`, the IC50 is 73.9 nM in [1] and 87.2 to 132 nM in experiment [2]. The outcome in experiment [6], in experiment [7], in experiment [3] and in experiment [4] was inactive. Moreover, the Tm is 38.7 to 59.6 °C in experiment [5], 38.4 to 58.6 °C in experiment [8] and 40.1 to 62.6 °C in [9].

The values are drawn from ChEMBL document CHEMBL4229397, “N-(7-Cyano-6-(4-fluoro-3-(2-(3-(trifluoromethyl)phenyl)acetamido)phenoxy)benzo[d]thiazol-2-yl)cyclopropanecarboxamide (TAK632) Promotes Inhibition of BRAF through the Induction of Inhibited Dimers” (J Med Chem, 2018).
